For series [1], the target named is T1, Solute carrier family 22 member 1 (Homo sapiens, UniProt O15245).
T1 sequence (O15245 whole entry): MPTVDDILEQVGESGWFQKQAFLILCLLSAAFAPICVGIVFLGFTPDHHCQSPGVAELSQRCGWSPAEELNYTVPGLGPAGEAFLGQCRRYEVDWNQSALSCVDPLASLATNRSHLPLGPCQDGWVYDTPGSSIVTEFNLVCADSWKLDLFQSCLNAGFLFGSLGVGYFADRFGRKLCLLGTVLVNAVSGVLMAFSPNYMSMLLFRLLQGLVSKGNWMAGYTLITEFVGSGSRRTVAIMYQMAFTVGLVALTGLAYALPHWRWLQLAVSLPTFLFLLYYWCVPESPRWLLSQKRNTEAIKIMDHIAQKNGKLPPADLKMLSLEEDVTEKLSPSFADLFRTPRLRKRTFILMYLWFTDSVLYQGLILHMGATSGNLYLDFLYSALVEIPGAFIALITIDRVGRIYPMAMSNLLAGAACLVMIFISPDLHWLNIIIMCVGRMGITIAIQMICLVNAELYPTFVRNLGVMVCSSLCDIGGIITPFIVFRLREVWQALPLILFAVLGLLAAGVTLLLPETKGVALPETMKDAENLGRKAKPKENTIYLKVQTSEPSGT
In words: (§1) Inhibition of human OCT1 expressed in HEK293 cells assessed as decrease in uptake of ASP+ after 2 mins by fluorescence assay. Format: cell-based. The method, boiled down:
(§2)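 Human OCT1-overexpressing HEK-293 cells (48 h growth, ~90% confluent) were incubated 2 min at 37°C in HBSS with 2 µM ASP+ and serially diluted inhibitor. IC50 was obtained by curve fitting.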

The next series has as its target T2, OCT1 (SLC22A1) (Homo sapiens, UniProt O15245).
T2 sequence (O15245 whole entry): T1 sequence (O15245 whole entry)
The series is described as §1. Format: cell-based. Conditions: human, HEK293 cells that express human OCT1, probe ASP+; call rule not given here. The method, boiled down:
as §2

Series [2] concerns the target T1, Solute carrier family 22 member 1. Description: Ratio of Kii for human OCT1-ASP+-inhibitor complex to Kis for human OCT1-inhibitor complex by Lineweaver-Burk plot analysis.
The target is the same in series [3]. Description: Competitive inhibition of human OCT1 expressed in HEK293 cells assessed as decrease in uptake of ASP+ after 2 mins by Lineweaver-Burk plot analysis. Format: cell-based. Conditions: hek293, 2 min. The gist of the method:
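HEK-293 cells stably overexpressing human OCT1 (kept in DMEM, 10% FBS, 75 µg/ml hygromycin B) were grown 48 h to ~90% confluence. They were exposed for 2 min at 37°C to HBSS with serial dilutions of ASP+ plus inhibitor at 4 fixed concentrations. Fluorescence was read at ex 485/em 585 nm. Reciprocal uptake at each inhibitor level was fitted by linear regression.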

Series [4] has the same target. In words: Competitive inhibition of human OCT1 expressed in HEK293 cells assessed as decrease in uptake of ASP+ after 2 mins by Lineweaver-Burk plot analysis. Conditions: hek293, 2 min.
The target is the same in series [5]. Description: Inhibition of human OCT1 expressed in HEK293 cells assessed as decrease in uptake of YM155 after 1 min.

Each structure is given as a SMILES string.

In general, IC50 refers to the concentration that gives 50% inhibition. For `Cc1cc(C(C#N)c2ccc(Cl)cc2)c(Cl)cc1NC(=O)c1cc(I)cc(I)c1O` (centres undefined) [CLOSANTEL], in series [1], the IC50 was determined as 3 µM.
On the same count and under the same terms, the result for `Clc1ccc(C(OCCN2CCCCC2)c2ccccc2)cc1` (centres undefined) [CLOPERASTINE] reads 14.9 µM; that for `Clc1cccc(Cl)c1N=C1NCCN1` [CLONIDINE], 19 µM.
The term inhibition denotes the relative decrease from the control value, in per cent. On to `Cc1ncc(C[n+]2csc(CCO)c2C)c(N)n1` [THIAMINE ION], for which the inhibition at 2 min at OCT1 (SLC22A1) is -1.5%. Also, in series [1], the IC50 was found to be 4350 µM. The Ratio in series [2] amounted to 95.6.
In the case of `c1ccc(CC2NCCc3ccccc32)cc1` (centres undefined), the “inhibition (INH)” value in series [3] was “Active”. Also, in series [1], the IC50 came out at 82.1 µM.
With `CC(CCc1ccc(O)cc1)NCCc1ccc(O)c(O)c1` (centres undefined) [DOBUTAMINE], the IC50 in series [1] was 4.17 µM.
Same read-out and setting: the result for `COc1ccc2c(c1)[C@]13CCCC[C@@H]1[C@H](C2)N(C)CC3` [DEXTROMETHORPHAN] reads 10.5 µM; that for `CCN(CC)CCNC(C(=O)OCCC(C)C)c1ccccc1` (centres undefined) [CAMYLOFIN], 9.12 µM; that for `CN(C)CCC=C1c2ccccc2COc2ccccc21` [DOXEPIN], 11.2 µM.
Still for that read-out and setting: the result for `COc1cc2nc(N(C)CCCNC(=O)C3CCCO3)nc(N)c2cc1OC` (centres undefined) [ALFUZOSIN] reads 14.9 µM; that for `CC(=O)N1CCN(c2ccc(OCC3COC(Cn4ccnc4)(c4ccc(Cl)cc4Cl)O3)cc2)CC1` (centres undefined) [KETOCONAZOLE], 2.6 µM.
The same measure, in the same setting: the same measure for `COC1=CC(=O)C[C@@H](C)[C@]12Oc1c(Cl)c(OC)cc(OC)c1C2=O` [GRISEOFULVIN]: 7.3 µM.
For the compound `CN(C)CCCN1c2ccccc2CCc2ccccc21` [IMIPRAMINE], the IC50 in series [1] amounted to 7.95 µM.
Still for that read-out and setting: the result for `CCc1nc(N)nc(N)c1-c1ccc(Cl)cc1` [PYRIMETHAMINE] reads 13.6 µM; that for `CCCNCC(O)COc1ccccc1C(=O)CCc1ccccc1` (centres undefined) [PROPAFENONE], 15.5 µM.
Same read-out and setting: the same measure for `CNCCCN1c2ccccc2CCc2ccccc21` [DESIPRAMINE]: 9.18 µM; for `COc1ccccc1OCCNCC(O)COc1cccc2[nH]c3ccccc3c12` (centres undefined) [CARVEDILOL]: 3.4 to 3.43 µM; for `CCN(CC)CCNC(=O)c1c(C)[nH]c(/C=C2\C(=O)Nc3ccc(F)cc32)c1C` [SUNITINIB]: 6.1 µM.
Still for that read-out and setting: the result for `Oc1ccc(Cl)cc1Cc1cc(Cl)ccc1O` [DICHLOROPHEN] reads 8.41 µM.
Turning to `CCN(CC)C(C)CN1c2ccccc2Sc2ccccc21` (centres undefined) [ETHOPROPAZINE], the “inhibition (INH)” value in series [3] and in series [4] was “Active” each time. Moreover, in series [1], the IC50 came to 20.5 µM.
As to `CCN(CC)CCOCCOC(=O)C1(c2ccccc2)CCCC1` [CARBETAPENTANE], in series [1], the 50% inhibitory concentration (IC50) was 1.55 to 1.6 µM.
The same measure, in the same setting: the result for `Clc1ccccc1C(c1ccccc1)(c1ccccc1)n1ccnc1` [CLOTRIMAZOLE] reads 12 µM.
On to `Nc1c2c(nc3ccccc13)CCCC2` [TACRINE], for which the “inhibition (INH)” value in series [3] and in series [4] was “Active” throughout. For the same compound, in series [1], the IC50 is 21.7 µM.
As to `CN/C(=N/CCSCc1nc[nH]c1C)NC#N` [CIMETIDINE], on OCT1 (SLC22A1), the inhibition at 2 min turned out to be 4.13%. The IC50 in series [5] came to 149 µM.
Regarding `Oc1c(Cl)cc(Cl)cc1Sc1cc(Cl)cc(Cl)c1O` [BITHIONOL], in series [1], the IC50 came to 2.23 µM.
Same read-out and setting: the same measure for `N=C(N)N/N=C/c1c(Cl)cccc1Cl` [GUANABENZ]: 4.85 µM.

Values taken from ChEMBL document CHEMBL4007438, “Discovery of Competitive and Noncompetitive Ligands of the Organic Cation Transporter 1 (OCT1; SLC22A1)” (J Med Chem, 2017).
